Experimental data taken from ChEMBL document CHEMBL2380225, “Chalcones, inhibitors for topoisomerase I and cathepsin B and L, as potential anti-cancer agents” (Bioorg Med Chem Lett, 2013).

Key:
[1] = target: DNA topoisomerase 2-alpha (Homo sapiens) (UniProt P11388); test: Inhibition of human topoisomerase 2 at 100 uM relative to control
Outline: (§1)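 Supercoiled DNA relaxation assay with human topoisomerase I or II (Topogen). Compounds were tested at final 100 and 20 μM. Percent inhibition was derived from the inhibition ratio by image analysis and expressed as the mean of triplicate experiments.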

[2] = target: Cathepsin B (Homo sapiens, UniProt P07858); test: Inhibition of cathepsin B (unknown origin) using RR-AMC as substrate after 30 mins by fluorescence assay
[3] = test system: SNU-638; test: Cytotoxicity against human SNU638 cells by MTT assay; assay type: functional, cell-based
Outline: (§2)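 MTT viability assay on T47D (breast ductal carcinoma) and SNU638 (gastric cancer) human cell lines. IC50 reported as mean ± SD of three separate experiments, each run in triplicate.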

[4] = test system: T47D; test: Cytotoxicity against human T47D cells by MTT assay; assay type: functional, cell-based; outline: as §2
[5] = target: T1, DNA topoisomerase 1 (Homo sapiens) (UniProt P11387); test: Inhibition of human topoisomerase 1 at 100 uM relative to control; outline: as §1
T1 sequence (whole entry): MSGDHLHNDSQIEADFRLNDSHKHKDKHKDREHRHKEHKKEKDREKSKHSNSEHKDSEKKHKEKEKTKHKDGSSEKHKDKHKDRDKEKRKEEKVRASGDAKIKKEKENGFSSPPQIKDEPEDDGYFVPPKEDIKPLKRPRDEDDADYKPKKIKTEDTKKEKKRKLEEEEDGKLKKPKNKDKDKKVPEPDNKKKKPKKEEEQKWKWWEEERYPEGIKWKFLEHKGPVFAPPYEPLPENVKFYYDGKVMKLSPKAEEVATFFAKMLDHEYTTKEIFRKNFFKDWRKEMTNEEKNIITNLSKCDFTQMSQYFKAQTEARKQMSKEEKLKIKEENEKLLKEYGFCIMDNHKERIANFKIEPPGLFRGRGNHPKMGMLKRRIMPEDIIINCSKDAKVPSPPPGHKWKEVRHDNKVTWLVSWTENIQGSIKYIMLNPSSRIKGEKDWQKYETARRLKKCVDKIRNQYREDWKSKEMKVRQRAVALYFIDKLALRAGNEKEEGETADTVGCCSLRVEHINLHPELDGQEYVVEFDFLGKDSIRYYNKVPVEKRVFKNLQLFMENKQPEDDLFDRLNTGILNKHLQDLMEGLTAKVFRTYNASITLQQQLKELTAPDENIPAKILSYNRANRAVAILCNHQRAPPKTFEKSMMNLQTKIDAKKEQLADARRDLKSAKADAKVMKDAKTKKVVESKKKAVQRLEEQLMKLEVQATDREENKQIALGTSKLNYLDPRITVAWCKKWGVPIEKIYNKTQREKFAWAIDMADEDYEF

[6] = target: T1, DNA topoisomerase 1 (Homo sapiens); test: Inhibition of human topoisomerase 1 at 20 uM relative to control; outline: as §1
[7] = target: Procathepsin L (Homo sapiens, UniProt P07711); test: Inhibition of cathepsin L (unknown origin) using Z-FR-AMC as substrate after 30 mins by fluorescence assay
Outline: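 Calbiochem cathepsin L (4 nM) was reductively pre-activated for 30 min at 37 °C in 0.1 M NaOAc-HCl, 1 mM EDTA, 0.1% β-mercaptoethanol, pH 5.5. Reaction started with compound plus 20 μM Z-FR-AMC and ran 30 min at room temperature. Fluorescence read at 360 nm excitation / 450 nm emission. IC50 is the mean ± SD of triplicate runs.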

[8] = target: DNA topoisomerase 2-alpha (Homo sapiens) (UniProt P11388); test: Inhibition of human topoisomerase 2 at 20 uM relative to control; outline: as §1

Procathepsin L, sequence (P07711 whole entry): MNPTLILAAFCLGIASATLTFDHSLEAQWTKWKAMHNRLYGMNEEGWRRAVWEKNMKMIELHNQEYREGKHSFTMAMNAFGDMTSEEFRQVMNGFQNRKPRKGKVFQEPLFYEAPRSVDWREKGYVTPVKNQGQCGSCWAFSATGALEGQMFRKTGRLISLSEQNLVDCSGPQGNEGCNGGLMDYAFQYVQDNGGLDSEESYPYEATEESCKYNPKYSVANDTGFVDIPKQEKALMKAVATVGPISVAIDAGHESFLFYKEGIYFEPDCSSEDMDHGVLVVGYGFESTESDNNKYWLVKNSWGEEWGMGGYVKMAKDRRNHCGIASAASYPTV
DNA topoisomerase 2-alpha (Homo sapiens), sequence (P11388 whole entry): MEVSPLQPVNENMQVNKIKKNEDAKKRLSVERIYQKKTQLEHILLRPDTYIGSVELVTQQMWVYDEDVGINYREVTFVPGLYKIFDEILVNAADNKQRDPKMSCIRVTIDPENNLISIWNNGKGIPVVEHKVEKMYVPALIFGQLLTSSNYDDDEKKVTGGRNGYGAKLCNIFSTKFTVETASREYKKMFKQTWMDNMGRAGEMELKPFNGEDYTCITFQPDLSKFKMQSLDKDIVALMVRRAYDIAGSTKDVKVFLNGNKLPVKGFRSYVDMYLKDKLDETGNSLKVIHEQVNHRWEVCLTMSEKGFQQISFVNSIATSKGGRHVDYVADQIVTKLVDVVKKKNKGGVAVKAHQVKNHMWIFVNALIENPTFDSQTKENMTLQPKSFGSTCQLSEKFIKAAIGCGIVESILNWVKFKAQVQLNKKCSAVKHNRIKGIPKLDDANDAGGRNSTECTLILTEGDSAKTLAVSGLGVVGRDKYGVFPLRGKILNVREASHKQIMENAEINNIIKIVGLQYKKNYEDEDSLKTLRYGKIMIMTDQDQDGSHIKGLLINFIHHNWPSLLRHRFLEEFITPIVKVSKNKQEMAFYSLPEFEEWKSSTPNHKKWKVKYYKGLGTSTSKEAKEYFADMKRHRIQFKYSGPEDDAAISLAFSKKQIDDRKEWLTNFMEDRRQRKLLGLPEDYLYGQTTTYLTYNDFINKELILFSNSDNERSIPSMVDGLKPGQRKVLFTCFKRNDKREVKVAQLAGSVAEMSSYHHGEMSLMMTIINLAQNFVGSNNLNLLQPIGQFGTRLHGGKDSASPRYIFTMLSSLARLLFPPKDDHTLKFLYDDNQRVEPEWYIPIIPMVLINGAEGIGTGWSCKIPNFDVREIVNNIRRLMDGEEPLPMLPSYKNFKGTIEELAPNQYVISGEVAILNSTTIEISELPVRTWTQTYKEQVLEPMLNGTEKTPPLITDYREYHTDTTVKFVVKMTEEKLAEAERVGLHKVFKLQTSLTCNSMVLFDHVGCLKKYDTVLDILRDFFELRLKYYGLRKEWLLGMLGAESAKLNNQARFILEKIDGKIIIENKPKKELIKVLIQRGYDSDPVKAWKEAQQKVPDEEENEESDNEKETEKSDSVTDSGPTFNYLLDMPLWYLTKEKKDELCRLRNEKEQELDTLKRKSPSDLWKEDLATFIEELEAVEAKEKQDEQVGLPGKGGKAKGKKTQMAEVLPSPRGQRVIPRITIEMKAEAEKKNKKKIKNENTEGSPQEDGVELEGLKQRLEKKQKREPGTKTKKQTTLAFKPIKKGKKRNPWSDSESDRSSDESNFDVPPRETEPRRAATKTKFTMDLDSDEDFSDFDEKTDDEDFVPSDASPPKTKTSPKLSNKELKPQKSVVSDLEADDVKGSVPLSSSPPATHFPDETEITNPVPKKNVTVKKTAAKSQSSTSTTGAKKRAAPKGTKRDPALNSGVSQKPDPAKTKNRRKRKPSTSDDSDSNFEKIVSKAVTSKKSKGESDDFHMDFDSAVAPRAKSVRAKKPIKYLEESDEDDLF

| inhibition [1] [%] | IC50 [2] [µM] | inhibition [5] [%] | inhibition [6] [%] | IC50 [7] [µM] | inhibition [8] [%] | SMILES | IC50 [3] [µM] | IC50 [4] [µM] |
| --- | --- | --- | --- | --- | --- | --- | --- | --- |
| 0 | 54.3 | 90.6 | 73.1 | 56.5 |  | O=C(/C=C/c1ccc(N2CCCC2)cc1)c1ccc(F)cc1 | > 25 | > 25 |
| 1.6 | 57.7 | 88.9 | 2.1 | 30.3 |  | COc1cc(O)ccc1/C=C/C(=O)c1ccc(O)cc1 [ECHINATIN] | 10.4 | 12.1 |
| 0.7 | 95.1 | 95.8 | 9.5 | 73.2 |  | COc1cc(O)ccc1/C=C/C(=O)c1ccc(F)cc1 | 6.3 | 8.51 |
| 2.4 | > 100 | 73.2 | 8.2 | 67.5 |  | COc1ccc(/C=C/C(=O)c2ccc(O)cc2O)cc1Br | 2.89 | 1.05 |
| 96.8 | 1.81 | 74.7 | 60 | 3.15 | 19.1 | O=C(/C=C/c1ccc(N2CCCC2)cc1)c1ccc(O)cc1 | 0.62 | 1.37 |
| 5.8 | > 100 | 74.4 | 2.1 | > 100 |  | COc1ccc(/C=C/C(=O)c2cccs2)cc1Br | 16.6 | 21.9 |
| 0 | > 100 | 86.1 | 61.6 | 91.2 |  | COc1cc(O)ccc1C(=O)/C=C/c1ccc(F)cc1 | > 25 | > 25 |
| 1 | > 100 | 5 | 3.8 | 45.3 |  | COc1ccc(C(=O)/C=C/c2ccc(OC)c(Br)c2)c(O)c1 |  |  |
| 96.1 | 29 | 91.1 | 77.6 | 9.42 | 15.3 | O=C(/C=C/c1ccc(N2CCCC2)cc1)c1ccc([N+](=O)[O-])cc1 | > 25 | 21.3 |
| 0 | 46.8 | 100 | 17.3 | 39.3 |  | COc1cc(O)ccc1/C=C/C(=O)c1ccc(NC(C)=O)cc1 | 17.4 | 12.3 |
| 24.7 | > 100 | 92 | 8.8 | > 100 | 0 | COc1ccc(/C=C/C(=O)c2ccco2)cc1Br | 4.29 | 10.9 |
|  |  |  |  |  |  | COc1cccc2c1C(=O)c1c(O)c3c(c(O)c1C2=O)C[C@@](O)(C(=O)CO)C[C@@H]3O[C@H]1C[C@H](N)[C@H](O)[C@H](C)O1 [DOXORUBICIN] | 0.84 | 2.91 |
| 0 | 76.5 | 0.8 |  | 32.9 |  | COc1cc(O)ccc1/C=C/C(=O)c1ccc(N)cc1 |  |  |
| 0 | 28.7 | 87.1 | 64.4 | 4.72 |  | O=C(/C=C/c1ccc(N2CCCC2)cc1)c1ccc(O)cc1O | 5.77 | 6.99 |
|  |  |  |  |  |  | COc1cc([C@@H]2c3cc4c(cc3[C@@H](O[C@@H]3O[C@@H]5CO[C@@H](C)O[C@H]5[C@H](O)[C@H]3O)[C@H]3COC(=O)[C@H]23)OCO4)cc(OC)c1O [ETOPOSIDE] | 2.57 | 4.98 |
|  |  |  |  |  |  | CC[C@@]1(O)C(=O)OCc2c1cc1n(c2=O)Cc2cc3ccccc3nc2-1 [CAMPTOTHECIN] | 0.28 | 0.07 |
| 48.7 | > 100 | 76.5 | 20.1 | > 100 | 0 | COc1ccc(/C=C/C(=O)c2ccc(F)cc2)cc1Br | > 25 | > 25 |
| 0 | > 100 | 50.9 | 18 | > 100 |  | O=C(/C=C/c1ccc(F)cc1)c1ccc(O)cc1 | 5.54 | 13.8 |
| 42.2 | > 100 | 80.2 | 56.7 | > 100 | 12.6 | O=C(/C=C/c1ccc(F)cc1)c1ccc(O)cc1O | 9.43 | 8.31 |
| 0 | > 100 | 81.2 | 60 | 98.7 |  | COc1ccc(C(=O)/C=C/c2ccc(F)cc2)c(O)c1 | 18.4 | 21.9 |
| 1.2 | > 100 | 24.8 | 6.6 | 29.8 |  | COc1ccc(/C=C/C(=O)c2ccc(O)cc2)cc1Br |  |  |
